This is an account of results in ChEMBL document CHEMBL2169884, “Novel inhibitors of heat shock protein Hsp70-mediated luciferase refolding that bind to DnaJ” (Bioorg Med Chem, 2012).

A short description of test [1]: Inhibition of human HSP70/DnaJ-mediated luciferase refolding after 10 mins by liquid scintillation counting. In a few lines: (§1)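 Luciferase (0.5 mg/mL) denatured in 6 M guanidine HCl in buffer A (25 mM Hepes pH 7.4, 50 mM potassium acetate, 5 mM DTT), 60 min at RT, then diluted 1:20. Refolding mixture: 0.5 µM Hsp70, 60 nM DnaJ, 125 ng denatured luciferase with compound in buffer containing 0.1 mM ATP, creatine phosphate and creatine phosphokinase. Incubated 1 h; DnaJ, luciferase or ATP varied in mechanism runs. Aliquots read by luciferin luminescence after 10 min. IC50 is the geometric mean of ≥3 determinations.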

Test [2] can be described thus: Effect on luciferase activity up to 300 uM.
The subject of the next test is HeLa. In words: Induction of Hsp70 in human HeLa cells at 10 uM after overnight incubation by solid state immuno assay relative to 17-AAG. It counts as functional. In a few lines:
(§2)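 HeLa or A172 cells treated overnight with compound; Hsp70 levels measured by solid-state immunoassay, with stimulation expressed relative to 1 µM 17-AAG as positive control.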

A further test deals with A 172. Nature of the test: Induction of Hsp70 in human A172 cells at 10 uM after overnight incubation by solid state immuno assay relative to 17-AAG. It is filed as functional. The essentials:
as §2

Test [3] can be described thus: Inhibition of luciferase refolding in rabbit reticulocyte lysate preincubated for 30 mins measured after 1 hr by liquid scintillation counting.
Test [4] is filed under the species Homo sapiens. Nature of the test: Inhibition of human HSP70/DnaJ-mediated luciferase refolding after 10 mins by liquid scintillation counting in presence of 0.1 to 10 µg/mL of denatured luciferase. The essentials:
as §1

For test [5], the species on record is Homo sapiens. In words: Inhibition of human HSP70/DnaJ-mediated luciferase refolding after 10 mins by liquid scintillation counting in presence of up to 10 mM of ATP. The essentials:
as §1

Test [6] is filed under the species Homo sapiens. In words: Inhibition of human Hsp70-mediated ATPase activity at 10 uM.
Test [7] in a line: Binding affinity to DnaJ assessed as rightward shift in melting temperature at 10 to 30 uM by thermal denaturation assay.
A short description of test [8]: Binding affinity to DnaJ assessed as rightward shift in melting temperature by thermal denaturation assay.
The species entered for test [9] is Homo sapiens. Nature of the test: Inhibition of DnaJ-mediated stimulation of human Hsp70 ATPase activity at 10 uM. To be noted: 0.1 to 3.2 uM, in the assay text read “at 0.1 to 3.2 uM” for “at 10 uM”. The essentials: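 Hsp70 (300 nM) incubated with 3.2 µM ATP and DnaJ (0.1–320 nM) at 37 °C for 5–40 min in pH 7.4 HEPES buffer with KCl, EGTA and MgCl2. Reactions stopped with EDTA stop buffer containing ADP tracer and antibody. ADP detected by Transcreener fluorescence (ex 580, em 620 nm).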

The species entered for test [10] is Homo sapiens. In words: Binding affinity to human Hsp70 assessed as rightward shift in melting temperature by thermal denaturation assay.
For test [11], the species on record is Homo sapiens. In words: Binding affinity to human Hsp70 assessed as rightward shift in melting temperature at 3.2 to 32 uM by thermal denaturation assay.
Test [12] is described as follows: Binding affinity to DnaJ assessed as rightward shift in melting temperature at 3.2 to 32 uM by thermal denaturation assay.

The structures appear in SMILES notation. The source made the active and inactive calls. The calls are words filed in the database; no cut-off is given here.

For orientation: IC50 means the midpoint of a concentration-inhibition curve. Read a high IC50 as weaker potency in that assay. Take `CCCCCOC(=O)C1=C(C)NC2(O)c3ccccc3C(=O)C12O` (centres undefined): the IC50 in test [1] was > 30 µM; in [3], 4.3 µM. The result in test [2] was inactive. The Activity with HeLa and with A 172 was <10% each time.
On to `Clc1ccccc1C1Oc2ccccc2-c2cc(-c3ccco3)nn21` (centres undefined), for which the IC50 was > 100 µM in [1] and 8.8 µM in test [3]. In addition, the result in test [2] was inactive. Besides, the Activity with HeLa and in the test on A 172 was <10% in each case.
For the compound `CCCCOC(=O)c1cccc(NC(=O)COc2ccc(Cl)cc2Cl)c1`, the inhibition entry in the test listed under Homo sapiens [4] and in the test filed under Homo sapiens [6] was “inactive” throughout. This compound also displayed an IC50 in test [1] of 0.13 µM. In addition, the inhibition result in the test listed under Homo sapiens [5] and in the test filed under Homo sapiens [9] was “Active” each time. In addition, in test [7], the Tm(app) turned out to be 2 °C. For the same compound, the Activity result in test [8] is “Dose-dependent effect”. Further, the outcome in the test listed under Homo sapiens [10] was inactive.
Consider `CCOC(=O)c1cccc(NC(=O)COc2ccccc2Cl)c1`, for which the IC50 amounted to 0.62 µM in [1] and 0.81 µM in test [3]. The result in test [2] was inactive. Also, the Activity in the test with HeLa and in the test on A 172 was <10% throughout.
Regarding `COC(=O)c1cccc(NC(=O)COc2ccc(Cl)cc2Cl)c1`, the outcome (in the test listed under Homo sapiens [11]; in [12]) was inactive. Besides, the IC50 in test [1] is > 32 µM.
Compound `COC(=O)c1cccc(NC(=O)COc2cc(Cl)ccc2Cl)c1` registered an IC50 in test [1] of 0.95 µM.
For the compound `c1ccc(Nc2nc(-c3cccs3)cs2)cc1`, the IC50 in test [1] was found to be 22 µM; in test [3], 1.1 µM. For the same compound, the outcome in test [2] was inactive. The Activity in the test with HeLa and with A 172 was <10% each time.
Regarding `Clc1ccc(Nc2nc(-c3cccs3)cs2)cc1`, the figures for the IC50 in [1] and in [3] were > 100 µM and 4 µM, respectively. In test [2], the result was inactive. Further, the Activity in the test with HeLa and with A 172 was <10% each time.
In the case of `CCCOC(=O)c1cccc(NC(=O)COc2ccccc2Cl)c1`, in test [1], it took 0.6 µM to reach half-maximal inhibition (IC50). In other words, the sub-micromolar range.
As for `CCOC(=O)c1cccc(NC(=O)COc2ccc(Cl)cc2)c1`, the IC50 in test [1] is > 32 µM.
